Key:
Format in all cases: functional
Conditions in all cases: Homo sapiens
COLO 205 = assay: Tested in vitro for cytotoxicity in COLO 205 cell lines
How it was run: (§1)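 Compounds dissolved in DMSO, then diluted 500-fold into aqueous medium. The resulting aqueous solutions or suspensions were added to the cultured human tumour cell lines, and the cells were exposed for 48 h. Growth was read colorimetrically in one of two ways: a metabolic assay in which viable cells reduce a tetrazolium salt to a formazan dye, or a protein stain for total cellular protein.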

SF-268 = assay: Tested in vitro for cytotoxicity in SF-268 cell lines; how it was run: as §1
A549 = assay: Tested in vitro for cytotoxicity in A549/ATCC cell lines; how it was run: as §1
DMS-114 = assay: Tested in vitro for cytotoxicity in DMS114 cell lines; how it was run: as §1
CCRF-CEM = assay: Tested in vitro for cytotoxicity in CCRF-CEM cell lines; how it was run: as §1
IGROV-1 = assay: Tested in vitro for cytotoxicity in IGROV1 cell lines; how it was run: as §1
Malme-3M = assay: Tested in vitro for cytotoxicity in MALME-3M; how it was run: as §1
CAKI-1 = assay: Tested in vitro for cytotoxicity in CAKI-1 cell lines; how it was run: as §1

Row | Structure (SMILES) | GI50 (COLO 205) | GI50 (SF-268) | GI50 (A549) | GI50 (DMS-114) | GI50 (CCRF-CEM) | GI50 (IGROV-1) | GI50 (Malme-3M) | GI50 (CAKI-1)
1 | Cc1c2cc[n+](CC(=O)O)cc2c(C)c2c1[nH]c1ccccc12 | > 100 µM | 97.1 µM | 77.3 µM | 76.8 µM | > 100 µM | > 100 µM | 26.3 µM | –
2 | COc1ccc2[nH]c3c(C)c4c(c(C)c3c2c1)CN(C)C=C4C=O | 16.2 µM | 1.12 µM | 75.7 µM | 2.5 µM | 60.4 µM | 31.2 µM | 40 µM | 73.2 µM
3 | Cc1c2cc[n+](C[S+](C)[O-])cc2c(C)c2c1[nH]c1ccccc12 (configuration not stated) | 31 µM | 2.46 µM | 71 µM | 6.6 µM | 40.6 µM | 29.5 µM | – | 35.8 µM

Reference: ChEMBL document CHEMBL1127574, “Design and synthesis of ellipticinium salts and 1,2-dihydroellipticines with high selectivities against human CNS cancers in vitro” (1994)
